The record followed here is ChEMBL document CHEMBL5712908, “A genome-wide RNAi screen reveals essential therapeutic targets of breast cancer stem cells” (2019).

For assay [1], the system named is Breast cancer cell line. Briefly: Synergistic antitumor activity against human reimplanted CRCM404 negative breast cancer cells orthotopically xenografted in NSG mouse model of PDX assessed as reduction tumor volume at 50 mg/kg, ip 5 out of 7 for 2 weeks cotreated with salinomycin by limiting dilation analysis. Type of assay: functional, organism-based. For orientation: In xenograft studies the graft and the host belong to different species.

Assay [2] deals with Breast cancer cell line. Briefly: Synergistic antitumor activity against human CRCM494 negative breast cancer cells orthotopically xenografted in NSG mouse model of PDX assessed as reduction in tumor volume at 50 mg/kg, ip 5 out of 7 for 2 weeks cotreated with salinomycin. Type of assay: functional, organism-based. An outline of the steps: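 Orthotopic PDX in NSG mice, 100,000 cells per fat pad, two pads per mouse; treatment from ~80 mm³ tumours with salinomycin i.p. 3 mg/kg daily 14 days, JQ1 i.p. 50 mg/kg 5 of 7 days for 2 weeks, or combination, against placebo DMSO/HPCD 10% (1:9). Tumour growth monitored; n = 10 tumours per group.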

For assay [3], the system named is SUM-159-PT. Briefly: Synergistic anticancer activity against human SUM159 cells expressing BFP assessed as reduction in ALDHbr cell at 5 to 500 nM in presence of salinomycin by LSR2 cytometer analysis. Type of assay: functional, cell-based. Conditions: dose 5-500 nM.
Assay [4] deals with SUM-159-PT. Briefly: Anticancer activity against human SUM159 cells assessed as decrease in secondary tumor sphere formation incubated for 72 hrs by Extreme limiting dilution analysis. The assay is classed as functional, cell-based. In a few lines: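 Cells drug-treated in adherent culture for 72 h, then plated as single cells in ultra-low attachment 96-well plates in serum-free mammary epithelium basal medium. Plating at 25/10/5/3/2/1 cells per well, 18–36 wells per condition. Wells with ≥1 sphere after 10 days scored positive. Secondary spheres were made by dissociating primary spheres. Frequency by ELDA; n = 4; pairwise chi-square test.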

The test system of assay [5] is SUM-159-PT. Briefly: Synergistic anticancer activity against human SUM159 cells assessed as decrease in docetaxel induced primary tumor sphere formation at 62 nM incubated for 72 hrs in presence of salinomycin by Extreme limiting dilution analysis. The assay is classed as functional, cell-based. An outline of the steps:
(§1)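 72 h adherent pretreatment (Sal/JQ1 62 nM/62 nM; docetaxel added at 2 nM where used), then single cells plated in ultra-low attachment 96-well plates in serum-free mammary epithelium basal medium at 25/10/5/3/2/1 cells/well (18–36 wells/condition). Wells with ≥1 sphere after 10 days scored positive; sphere-forming frequency by ELDA. Secondary spheres from dissociated primary spheres. n = 4; pairwise chi-square.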

For assay [6], the system named is SUM149PT. In words: Antitumor activity against human SUM149 cells assessed as K-score by measuring ALDHbr cells by LSR2 cytometer. The assay is classed as functional. In a few lines: (§2)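 Cell lines exposed for 72 h in adherent culture to a range of concentrations centred on the MTS-derived IC50. ALDHbr proportion measured by ALDEFLUOR flow cytometry (LSR2). K-score is the linear regression coefficient, on log10-transformed doses, between the untreated condition and the dose predicted to give a 50% decrease or increase in ALDHbr proportion versus control.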

Assay [7] has as its system SUM-159-PT. Briefly: Induction of apoptosis in human SUM159 cells expressing ALDH upto 100 uM incubated for 72 hrs by ALDEFLUOR/YO-PRO-3/ Hoechst 33342 staining based high content imaging microscopic analysis. Type of assay: functional, cell-based. An outline of the steps:
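SUM159 at 3,000 cells/well on collagen plates, dosed at 6, 24 and 48 h post-seeding; 0.1% DMSO negative control, cisplatin positive control. At 72 h stained 30 min at 37°C with ALDEFLUOR, YO-PRO-3 and Hoechst 33342, then imaged ice-cold. YO-PRO-3-positive nuclei (above untreated signal) counted over total cells, per ALDHbr/ALDH- subpopulation; n = 6.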

Assay [8] concerns SUM-159-PT. Briefly: Synergistic apoptosis in human SUM159 cells expressing ALDHbr at 500 nM incubated for 72 hrs in presence of salinomycin by ALDEFLUOR/YO-PRO-3/ Hoechst 33342 staining based high content imaging microscopic analysis. The assay is classed as functional, cell-based. In a few lines:
(§3)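 SUM159 cells seeded at 3,000 cells/well in collagen-coated 96-well plates. Drug added at 6, 24 and 48 h post-seeding. Cisplatin served as positive control and 0.1% v/v DMSO as vehicle control. At 72 h post-seeding, cells were stained with ALDEFLUOR, YO-PRO-3 (1/4,000) and Hoechst 33342 (10 μg/ml) in ALDEFLUOR buffer for 30 min at 37°C, then imaged on ice by high-content microscopy, 9 fields/well. DEAB set the ALDHbr gate. YO-PRO-3⁺ fraction per subpopulation was gated against untreated cells.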

For assay [9], the system named is SUM-159-PT. In words: Anticancer activity against human SUM159 cells assessed as effect on RFP+/BFP+ cell ratio upto 100 uM after 72 hrs by ALDEFLUOR staining based flow cytometric analysis. Type of assay: functional.
The subject of assay [10] is SUM-159-PT. In words: Synergistic anticancer activity against human SUM159 cells expressing BFP assessed as reduction in ALDHbr cell 50 nM in presence of salinomycin by LSR2 cytometer analysis. The assay is classed as functional.
Assay [11] has as its system SUM-159-PT. Briefly: Antitumor activity against human SUM159 cells assessed as K-score by measuring ALDHbr cells by LSR2 cytometer. The assay is classed as functional. An outline of the steps: as §2
Assay [12] has as its system Breast cancer cell line. Briefly: Antitumor activity against human CRCM434 negative breast cancer cells orthotopically xenografted in NSG mouse model of PDX assessed as reduction ALDHbr cells at 50 mg/kg, ip 5 out of 7 for 2 weeks by LSR2 cytometer analysis. Type of assay: functional, organism-based. An outline of the steps: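 Chemo-naïve triple-negative PDX cells injected at 100,000 per fat pad, two fat pads per NSG mouse. At ~80 mm³ tumours, mice received i.p. 3 mg/kg daily for 14 days or 50 mg/kg 5 of 7 days for 2 weeks; placebo was DMSO/HPCD 10% (1:9). Five mice (10 tumours) per group. Tumour growth monitored; after 2 weeks tumours dissociated, mouse cells excluded via anti-H2Kd, ALDHbr measured by ALDEFLUOR flow cytometry and normalised to vehicle.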

In assay [13] the test system is SUM-159-PT. Briefly: Synergistic apoptosis in human SUM159 cell expressing ALDH at 500 nM incubated for 72 hrs in presence of salinomycin by ALDEFLUOR/YO-PRO-3/ Hoechst 33342 staining based high content imaging microscopic analysis. Type of assay: functional. In a few lines: as §3
Assay [14] can be described thus: Antitumor activity against human S68 cells assessed as K-score by measuring ALDHbr cells by LSR2 cytometer. Type of assay: functional. In a few lines: as §2
The subject of assay [15] is Breast cancer cell line. Briefly: Synergistic antitumor activity against human CRCM434 negative breast cancer cells orthotopically xenografted in NSG mouse model of PDX assessed as reduction ALDHbr cells at 50 mg/kg, ip 5 out of 7 for 2 weeks cotreated with salinomycin by LSR2 cytometer analysis. Type of assay: functional.
Assay [16] relates to SUM149PT. Briefly: Anticancer activity against human SUM149 cells assessed as ALDHbr cells at 1 mM by LSR2 cytometer (reference value: 4.8%). The assay is classed as functional. Set-up: dose or concentration left out as unconfirmed.
Assay [17] deals with SUM-159-PT. Briefly: Synergistic anticancer activity against human SUM159 cells assessed as decrease in secondary tumor sphere formation at 62 nM incubated for 72 hrs in presence of salinomycin by Extreme limiting dilution analysis. The assay is classed as functional. An outline of the steps: as §1
Assay [18] relates to Breast cancer cell line. In words: Synergistic apoptosis activity in patient-derived breast cancer cells orthotopically xenografted in NSG mouse model of PDX assessed as increase in cleaved caspase-3 at 50 mg/kg, ip 5 out of 7 for 2 weeks by Immunostaining analysis. The assay is classed as functional, organism-based. Conditions: Homo sapiens. In a few lines: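 Paraffin sections of treated PDX tumours deparaffinised and subjected to antigen retrieval in citrate buffer pH 6. Peroxidase staining with ready-to-use Ki67 or cleaved caspase-3 antibody, DAB substrate, haematoxylin counterstain. Proportion of positive cells quantified; n = 3; t-test.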

The source made the active and inactive calls. No cut-off for these calls is given here.

As for `Cc1sc2c(c1C)C(c1ccc(Cl)cc1)=N[C@@H](CC(=O)OC(C)(C)C)c1nnc(C)n1-2`, the outcome in the assay on Breast cancer cell line [1], in the assay with Breast cancer cell line [2], with SUM-159-PT [3], in the assay with SUM-159-PT [4], with SUM-159-PT [5] and in the assay on SUM-159-PT [7] was Active. Besides, the result in the assay with SUM-159-PT [8], in the assay with Breast cancer cell line [12] and with SUM-159-PT [13] was Active. Besides, the Activity was -0.13 in the assay on SUM149PT [6], -0.2 in the assay with SUM-159-PT [11], -0.15 in assay [14] and 1.2% with SUM149PT [16]. Also, the outcome in the assay with SUM-159-PT [9] and with Breast cancer cell line [18] was inactive. In addition, the results for the “fold change (FC)” value in the assay with SUM-159-PT [10], in the assay with Breast cancer cell line [15] and in the assay on SUM-159-PT [17] were 4, 2 and 5.4, respectively.
